# Experiments:
# Mus musculus [1] = assay: Anticonvulsant activity was measured using the maximal electroshock seizure test in mice. protection percentage at 100 mg/kg; format: functional; conditions: for % protection at 100 mg/kg: Mus musculus
# Mus musculus [2] = assay: Locomotor activity in maximal electroshock seizure. - indicates decrease at 100 mg/kg; format: functional
# Mus musculus [3] = assay: Tested for NMDLA induced seizures and protection against full generalized tonic seizures was recorded; Percentage of protection at 150 mg/kg per os.; format: functional; conditions: for ED50: Mus musculus, po
# Summary of the method: (§1)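 Compounds given 30 min before N-methyl-D,L-aspartate 345 mg/kg sc in mice. Protection against full generalized tonic seizures recorded. Chi-square with Yates correction.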
# Mus musculus [4] = species: Mus musculus; assay: (§2) Anticonvulsant activity against bicuculline induced seizures in mice; format: functional
# Summary of the method: (§3)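 Mice given compound 30 min before bicuculline 0.81 mg/kg iv (procedure after Heyer). Protection against clonic seizures recorded. Groups of 10 mice per dose; chi-square with Yates correction.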
# Mus musculus [5] = assay: Tested for the abolition of the hand leg tonic extensor component of the seizure induced by a 0.96 mg/kg sc injection of strychnine; format: functional; conditions: route subcutaneous
# Summary of the method: (§4)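 Mice tested 30 min after compound for abolition of the tonic extensor component from strychnine 0.96 mg/kg sc. Chi-square with Yates correction; ED50 by Litchfield–Wilcoxon.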
# Mus musculus [6] = assay: Yohimbine induced seizures by administrating sc and the compound which do not exhibit at least one clonic seizure within 60 min was recorded; Percentage of protection at 150 mg/kg per os.; format: functional; conditions: route subcutaneous; for ED50: Mus musculus, sc, 1 h
# Summary of the method: (§5)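 Compound given 30 min before yohimbine 45 mg/kg sc in mice. Animals without at least one clonic seizure within 60 min count as protected. Chi-square with Yates correction.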
# Mus musculus [7] = assay: Locomotor activity in maximal electroshock seizure+ indicates increase at 100 mg/kg; format: functional
# Mus musculus [8] = species: Mus musculus; assay: Anticonvulsant activity in mice using the maximal electroshock seizure test.; format: functional
# Summary of the method: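 Oral dosing of mice 30 min before maximal electroshock via corneal electrodes. Protection is abolition of the hind limb tonic extensor component.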
# [9] = Central nervous system toxicity was performed by determining the median toxic dose in the rotarod test; format: organism-based; conditions: mouse, in vivo
# Summary of the method: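 Rotarod neurotoxicity in mice, oral dosing 30 min before assay. Failure to stay 3 min on a 3-cm wooden rod turning at 8 rpm counts as toxic.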
# [10] = Protective index is the ratio between TD50 and ED50 values; format: functional
# Summary of the method: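 Protective index is rotarod TD50 divided by ED50. Both come from oral dosing in mice 30 min before test and are calculated by Litchfield–Wilcoxon.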
# Mus musculus [11] = assay: Ability to prevent the tonic extensor component induced by 106.25 mg/kg sc of pentylenetetrazole; Percentage of protection at 100 mg/kg per os.; format: functional
# Summary of the method: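 Mice dosed orally 30 min before pentylenetetrazole 106.25 mg/kg sc. Protection is block of the tonic extensor component. Groups of 10 mice per dose; chi-square with Yates correction; ED50 by Litchfield–Wilcoxon.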
# Mus musculus [12] = assay: Ability to prevent the tonic extensor component induced by 106.25 mg/kg sc of pentylenetetrazole; format: functional; conditions: route subcutaneous
# Mus musculus [13] = assay: Yohimbine induced seizures by administrating sc and the compound which do not exhibit at least one clonic seizure within 60 min was recorded; format: functional; conditions: 1 h
# Summary of the method: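 Mice, 10 per dose, dosed 30 min before yohimbine 45 mg/kg sc. Animals with no clonic seizure within 60 min were counted as protected. ED50 by Litchfield–Wilcoxon; chi-square with Yates correction.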
# Mus musculus [14] = assay: Tested for the abolition of the hand leg tonic extensor component of the seizure induced by a 0.96 mg/kg sc injection of strychnine; Percentage of protection at 100 mg/kg per os.; format: functional
# Summary of the method: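 Oral dose of 100 mg/kg in mice, 10 per dose, given 30 min before strychnine 0.96 mg/kg sc. Protection means abolition of the hind leg tonic extensor component, given as percentage of animals protected. Chi-square with Yates correction.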
# Mus musculus [15] = assay: Tested for the abolition of the hand leg tonic extensor component of the seizure induced by a 0.96 mg/kg sc injection of strychnine;Percentage of protection at 100 mg/kg per os.; format: functional; summary of the method: as §4
# Mus musculus [16] = assay: (§6) Anticonvulsant activity against bicuculline induced seizures in mice; Percentage of protection at 100 mg/kg per os.; format: functional; summary of the method: as §3
# Mus musculus [17] = assay: yohimbine induced seizures by administrating sc and the compound which do not exhibit at least one clonic seizure within 60 min was recorded; Percentage of protection at 100 mg/kg per os.; format: functional; conditions: 1 h, route subcutaneous; summary of the method: as §5
# Mus musculus [18] = assay: as §6; format: functional; remark: listed apart in the source
# Summary of the method: (§7)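 Mice, 10 per dose. Test drug given 30 min before bicuculline 0.81 mg/kg iv; protection against clonic seizures recorded. Line 2: single oral dose of 100 mg/kg, given as percentage of animals protected. ED50 by Litchfield–Wilcoxon; chi-square with Yates correction.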
# Mus musculus [19] = assay: Tested for NMDLA induced seizures and protection against full generalized tonic seizures was recorded; Percentage of protection at 30 mg/kg per os.; conditions: po
# Mus musculus [20] = species: Mus musculus; assay: as §2; format: functional; summary of the method: as §7; remark: listed apart in the source
# Mus musculus [21] = species: Mus musculus; assay: Tested for NMDLA induced seizures and protection against full generalized tonic seizures was recorded; format: functional
# Summary of the method: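 NMDLA (N-methyl-D,L-aspartate) 345 mg/kg sc injected 30 min after test drug in mice, 10 per dose; protection against full generalized tonic seizures recorded. ED50 by Litchfield–Wilcoxon; chi-square with Yates correction.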
# Mus musculus [22] = assay: Tested for NMDLA induced seizures and protection against full generalized tonic seizures was recorded; Percentage of protection at 100 mg/kg per os.; format: functional; conditions: po; summary of the method: as §1
Structure (SMILES),Locomotor activity (Mus musculus [2]) [%],Locomotor activity (Mus musculus [7]) [%],ED50 (Mus musculus [8]) [mg/kg],TD50 [9] [mg/kg],PI [10],further results
Cc1nnc(NNC(=O)c2ccccc2)cc1Cc1ccccc1,-62,,,,,% protection at 100 mg/kg (Mus musculus [1]): 17%
Cc1nn2cnnc2cc1Cc1ccccc1,,8,9.5,170,17.9,ED50 (Mus musculus [3]): 25 mg/kg; ED50 (Mus musculus [4]): 63 mg/kg; ED50 (Mus musculus [5]): 85 mg/kg; percent protection (Mus musculus [6]): 0%; pct protection (Mus musculus [11]): 20%
Cc1nn2cc(-c3ccccc3)nc2cc1Cc1ccccc1,,12,105,,,
Cc1ccc(Cc2cc3nnc(N)n3nc2C)cc1,-8,,22.5,,,
Cc1nn2c(NC(=O)c3ccccc3)nnc2cc1Cc1ccccc1,,7,35,,,
Cc1nnc(NNC(=O)Nc2ccccc2)cc1Cc1ccccc1,,,,,,percent protection (Mus musculus [1]): 0%
Cc1nn2c(N)nnc2cc1Cc1ccccc1,,11,22,> 800,36.4,ED50 (Mus musculus [3]): 14 mg/kg; ED50 (Mus musculus [4]): 94 mg/kg; ED50 (Mus musculus [5]): 35 mg/kg; ED50 (Mus musculus [6]): 20 mg/kg; pct protection (Mus musculus [11]): 20%
Cc1nn2c(N)nnc2cc1Cc1c(Cl)cccc1Cl,,16,9.2,410,44.5,ED50 (Mus musculus [3]): 14 mg/kg; ED50 (Mus musculus [12]): 76 mg/kg; ED50 (Mus musculus [4]): 93 mg/kg; ED50 (Mus musculus [5]): 34.5 mg/kg; ED50 (Mus musculus [13]): 76 mg/kg
CCCC(CCC)C(=O)[O-].[Na+] [VALPROATE SODIUM],-5,,112,208,1.9,percent protection (Mus musculus [3]): 0%; percent protection (Mus musculus [14]): 0%; ED50 (Mus musculus [6]): 10 mg/kg; pct protection (Mus musculus [11]): 20%
Cc1nn2c(N)nnc2cc1Cc1ccccc1Cl,-7,,17.4,,,
Cc1nnc(NNC(=O)C(C)C)cc1Cc1ccccc1Cl,-57,,,,,% protection at 100 mg/kg (Mus musculus [1]): 17%
Cc1nn2cnnc2cc1Cc1ccccc1Cl,,5,6,,,
Cc1nnc(NNC(=O)N(c2ccccc2)c2ccccc2)cc1Cc1ccccc1,,9,,,,% protection at 100 mg/kg (Mus musculus [1]): 15%
O=C1NC(=O)C(c2ccccc2)(c2ccccc2)N1 [PHENYTOIN],-16,,4,30.5,7.6,percent protection (Mus musculus [3]): 0%; percent protection (Mus musculus [15]): 0%; ED50 (Mus musculus [6]): 10 mg/kg; percent protection (Mus musculus [16]): 0%; percent protection (Mus musculus [11]): 0%
Cc1nn2c(N)nnc2cc1Cc1ccc(F)cc1,-15,,43,,,
NC(=O)N1c2ccccc2C=Cc2ccccc21 [CARBAMAZEPINE],,7,5.5,40,7.3,ED50 (Mus musculus [3]): 20 mg/kg; ED50 (Mus musculus [12]): 17.5 mg/kg; ED50 (Mus musculus [17]): 10 mg/kg; percent protection (Mus musculus [18]): 0%; ED50 (Mus musculus [5]): 8.5 mg/kg
Cc1nnc(NNC(=O)Nc2ccccc2)cc1Cc1ccccc1Cl,-3,,,,,% protection at 100 mg/kg (Mus musculus [1]): 33%
CN1C(=O)CN=C(c2ccccc2)c2cc(Cl)ccc21 [DIAZEPAM],,,4,2.8,0.7,ED50 (Mus musculus [19]): 30 mg/kg; ED50 (Mus musculus [12]): 0.5 mg/kg; ED50 (Mus musculus [5]): 1.1 mg/kg; ED50 (Mus musculus [13]): 2.3 mg/kg; ED50 (Mus musculus [20]): 0.39 mg/kg
CCC1(c2ccccc2)C(=O)NC(=O)NC1=O [PHENOBARBITAL],,33,4.6,33,7.2,ED50 (Mus musculus [21]): 30 mg/kg; ED50 (Mus musculus [12]): 15 mg/kg; percent protection (Mus musculus [14]): 0%; ED50 (Mus musculus [13]): 17 mg/kg; ED50 (Mus musculus [20]): 20 mg/kg
Cc1nn2c(C)nnc2cc1Cc1ccccc1,,47,26,,,
Cc1nn2cnnc2cc1Cc1c(Cl)cccc1Cl,,13,6.2,88,14.2,pct protection (Mus musculus [22]): 12.5%; ED50 (Mus musculus [12]): 70 mg/kg; ED50 (Mus musculus [4]): 125 mg/kg; ED50 (Mus musculus [5]): 39.5 mg/kg; ED50 (Mus musculus [13]): 150 mg/kg
Cc1nn2c(C)nnc2cc1Cc1ccccc1Cl,-1,,30.5,,,
Cc1nnc(NNC(=O)C(C)C)cc1Cc1ccccc1,-67,,,,,percent protection (Mus musculus [1]): 0%
Cc1nnc(NC(N)=O)cc1Cc1ccccc1,-5,,10.2,140,13.7,ED50 (Mus musculus [3]): 12.5 mg/kg; ED50 (Mus musculus [4]): 111 mg/kg; ED50 (Mus musculus [5]): 28 mg/kg; ED50 (Mus musculus [6]): 10 mg/kg; pct protection (Mus musculus [11]): 20%
Cc1nn2c(-c3ccccc3)nnc2cc1Cc1ccccc1,,2,108,,,

# From ChEMBL document CHEMBL1127570, “Synthesis and anticonvulsant properties of new benzylpyridazine derivatives” (J Med Chem, 1994)
